Reference: ChEMBL document CHEMBL1128487, “Reduced-size antagonists of luteinizing hormone-releasing hormone active in vitro” (1995)
Square brackets hold non-standard residues; d marks the D form. Peptide text beside a SMILES is read from it. 2Nal = N[C@@H](Cc1ccc2ccccc2c1)C(=O)O

How the values were obtained:
[1] = target: T1, Gonadotropin-releasing hormone receptor (Rattus norvegicus) (UniProt P30969); assay: In vitro antagonistic activity against LH release in rat pituitary cells for control.; type: functional, cell-based; conditions: Pituitary gland cell
T1 sequence (whole entry): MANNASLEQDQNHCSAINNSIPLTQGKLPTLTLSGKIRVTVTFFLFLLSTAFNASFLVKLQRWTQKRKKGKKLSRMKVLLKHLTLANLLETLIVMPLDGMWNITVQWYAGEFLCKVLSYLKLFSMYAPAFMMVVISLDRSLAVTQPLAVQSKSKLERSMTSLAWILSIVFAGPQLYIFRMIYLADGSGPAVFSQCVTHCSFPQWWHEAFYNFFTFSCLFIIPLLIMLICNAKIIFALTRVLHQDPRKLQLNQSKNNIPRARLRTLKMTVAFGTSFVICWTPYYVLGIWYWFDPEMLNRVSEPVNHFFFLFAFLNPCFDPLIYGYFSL
How it was run: (§1)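 Anterior pituitaries from female Sprague-Dawley rats (240-260 g, 18 rats) were minced and dispersed in Gey's solution with trypsin, DNase I and LBBI. Cells were plated in DMEM with 0.45% glucose, 25 mM HEPES, serum, T and 100 nM dexamethasone at about 3.0 × 10^5 cells/mL and cultured 4 days at 37 °C in 8% CO2. Cells were then exposed to antagonist plus 1 ng LHRH in Gey's solution with 0.3% glucose for 2 h. LH in the medium was measured by RIA as ng/mL of RP-3.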

[2] = target: T1, Gonadotropin-releasing hormone receptor (Rattus norvegicus); assay: In vitro inhibition of LH release was determined in rat pituitary cells at a dose of 0.03 ug of analogue and 1 ng of LHRH; type: functional, cell-based; conditions: Pituitary gland cell; how it was run: as §1
[3] = target: T1, Gonadotropin-releasing hormone receptor (Rattus norvegicus); assay: In vitro inhibition of LH release was determined in rat pituitary cells at a dose of 0.1 ug of analogue and 1 ng of LHRH; type: functional, cell-based; conditions: Pituitary gland cell; how it was run: as §1
[4] = target: T1, Gonadotropin-releasing hormone receptor (Rattus norvegicus); assay: In vitro inhibition of LH release was determined in rat pituitary cells at a dose of 0.3 ug of analogue and 1 ng of LHRH; type: functional, cell-based; conditions: Pituitary gland cell; how it was run: as §1
Rattus norvegicus = organism: Rattus norvegicus; assay: In vitro inhibition of LH release in rat pituitary cells at a dose of 1 ng LHRH in absence of the compound.; type: functional, Pituitary gland cell; set-up: unit: ng/mL; how it was run: as §1
[5] = target: T1, Gonadotropin-releasing hormone receptor (Rattus norvegicus); assay: In vitro inhibition of LH release in rat pituitary cells at a dose of 1 ug of analogue and 1 ng of LHRH.; type: functional, cell-based; conditions: Pituitary gland cell; how it was run: as §1
[6] = target: T1, Gonadotropin-releasing hormone receptor (Rattus norvegicus); assay: In vitro inhibition of LH release determined in rat pituitary cells at a dose of 3 ug of analogue and 1 ng of LHRH; type: functional, cell-based; conditions: Pituitary gland cell; how it was run: as §1
[7] = target: T1, Gonadotropin-releasing hormone receptor (Rattus norvegicus); assay: In vitro inhibition of LH release was determined in rat pituitary cells at a dose of 10 ug of analogue and 1 ng of LHRH; type: functional, cell-based; conditions: Pituitary gland cell; how it was run: as §1
[8] = target: T1, Gonadotropin-releasing hormone receptor (Rattus norvegicus); assay: In vitro inhibition of LH release was determined in rat pituitary cells at a dose of 100 ug of analogue and 1 ng of LHRH; type: functional, cell-based; conditions: Pituitary gland cell; how it was run: as §1
[9] = target: T1, Gonadotropin-releasing hormone receptor (Rattus norvegicus); assay: In vitro inhibition of LH release was determined in rat pituitary cells at a dose of 30 ug of analogue and 1 ng of LHRH; type: functional, cell-based; conditions: Pituitary gland cell; how it was run: as §1

Activity [1]	Activity [2]	Activity [3]	Activity [4]	Activity [5]	Activity [6]	Activity [7]	Activity [8]	Activity [9]	Compound	Activity (Rattus norvegicus)
2.1	85	40	10	2					CCNC(=O)[C@@H]1CCCN1C(=O)[C@H](CCCN=C(N)N)NC(=O)[C@H](CC(C)C)NC(=O)[C@@H](Cc1c[nH]c2ccccc12)NC(=O)[C@H](Cc1ccc(O)cc1)NC(=O)[C@H](CO)NC(=O)[C@@H](Cc1ccc2ccccc2c1)NC(C)=O	149
4.1	154	74	13	4	3				CC(=O)N[C@H](Cc1ccc2ccccc2c1)C(=O)N[C@@H](CO)C(=O)N[C@@H](Cc1ccc(O)cc1)C(=O)N[C@H](Cc1ccc2ccccc2c1)C(=O)N[C@@H](CC(C)C)C(=O)N[C@@H](CCCN=C(N)N)C(=O)N1CCC[C@H]1C(N)=O	167
9		134	69	34	14				CCNC(=O)[C@@H]1CCCN1C(=O)[C@H](CCCN=C(N)N)NC(=O)[C@H](CC(C)C)NC(=O)[C@@H](Cc1cccnc1)NC(=O)[C@H](Cc1ccc(O)cc1)NC(=O)[C@H](CO)NC(=O)[C@@H](Cc1ccc2ccccc2c1)NC(C)=O	279
3.5				151	145	101	69	66	CC(=O)N[C@@H](Cc1ccc2ccccc2c1)C(=O)N[C@@H](CCCN=C(N)N)C(=O)N[C@@H](C)C(N)=O	153
3.8		157	112	50	45				CC(=O)N[C@H](Cc1ccc2ccccc2c1)C(=O)N[C@@H](CO)C(=O)N[C@@H](Cc1ccc(O)cc1)C(=O)N[C@H](Cc1ccc2ccccc2c1)C(=O)N[C@@H](CC(C)C)C(=O)N[C@@H](CCCN=C(N)N)C(=O)N1CCC[C@H]1C(=O)NCC(N)=O	132
7.2		118	60	26	8				CC(=O)N[C@H](Cc1ccc2ccccc2c1)C(=O)N[C@@H](CO)C(=O)N[C@@H](CCCCNC(=O)c1ccccn1)C(=O)N[C@H](CCCCNC(=O)c1ccccn1)C(=O)N[C@@H](CC(C)C)C(=O)N[C@@H](CCCN=C(N)N)C(=O)N1CCC[C@H]1C(=O)N[C@H](C)C(N)=O	224
6.3		201	154	67	29				CC(=O)N[C@H](Cc1ccc2ccccc2c1)C(=O)N[C@@H](CO)C(=O)N[C@@H](Cc1ccc(O)cc1)C(=O)N[C@H](CCCCNC(=O)c1ccccn1)C(=O)N[C@@H](CC(C)C)C(=O)N[C@@H](CCCN=C(N)N)C(=O)N1CCC[C@H]1C(=O)N[C@H](C)C(N)=O	241
									CCNC(=O)[C@@H]1CCCN1C(=O)[C@H](CCCCNC(C)C)NC(=O)[C@H](CC(C)C)NC(=O)[C@@H](CCCCNC(=O)c1ccccn1)NC(=O)[C@H](Cc1ccc(O)cc1)NC(=O)[C@H](CO)NC(=O)[C@@H](Cc1ccc2ccccc2c1)NC(C)=O	151
									CCNC(=O)[C@@H]1CCCN1C(=O)[C@H](CCCN=C(N)N)NC(=O)[C@H](CC(C)C)NC(=O)[C@@H](CCCCNC(=O)c1ccccn1)NC(=O)[C@H](CCCCNC(=O)c1ccccn1)NC(=O)[C@H](CO)NC(=O)[C@@H](Cc1ccc2ccccc2c1)NC(C)=O	149
3.1				145	139	129	71	113	CC(=O)N[C@@H](Cc1ccc2ccccc2c1)C(=O)N[C@@H](CCCCNC(=O)c1ccccn1)C(=O)N1CCC[C@H]1C(N)=O	145
									CC(=O)N[C@H](Cc1ccc2ccccc2c1)C(=O)N[C@@H](CO)C(=O)N[C@@H](Cc1ccc(O)cc1)C(=O)N[C@H](Cc1cccnc1)C(=O)N[C@@H](CC(C)C)C(=O)N[C@@H](CCCN=C(N)N)C(=O)N1CCC[C@H]1C(=O)N[C@H](C)C(N)=O	251
4.8		112	72	33	11				CC(=O)N[C@@H](Cc1ccc2ccccc2c1)C(=O)N[C@@H](CO)C(=O)N[C@@H](Cc1ccc(O)cc1)C(=O)N[C@@H](Cc1cccnc1)C(=O)N[C@@H](CC(C)C)C(=O)N[C@@H](CCCN=C(N)N)C(=O)N1CCC[C@H]1C(=O)N[C@H](C)C(N)=O	
2.1	108	72	27	8					CCNC(=O)[C@@H]1CCCN1C(=O)C(CCCN=C(N)N)NC(=O)[C@H](CC(C)C)NC(=O)[C@H](CCCCNC(=O)c1ccccn1)NC(=O)C(CCCCNC(=O)c1ccccn1)NC(=O)[C@H](CO)NC(=O)[C@H](Cc1ccc2ccccc2c1)NC(C)=O (stereo partly drawn)	
3.5	194	200	157	118					CCNC(=O)[C@@H]1CCCN1C(=O)[C@H](CCCCNC(C)C)NC(=O)[C@H](CC(C)C)NC(=O)[C@H](CCCCNC(=O)c1ccccn1)NC(=O)[C@H](Cc1ccc(O)cc1)NC(=O)[C@H](CO)NC(=O)[C@H](Cc1ccc2ccccc2c1)NC(C)=O	
3.5				148	153	124	16	88	CC(=O)N[C@@H](Cc1ccc2ccccc2c1)C(=O)N[C@@H](C)C(N)=O (Ac-[2Nal]-Ala-NH2)	153
3.1				135	141	101	14	59	CCNC(=O)[C@@H]1CCCN1C(=O)[C@H](Cc1ccc2ccccc2c1)NC(C)=O (Ac-[2Nal]-Pro-NHEt)	145
3.1			148	155	151	55		11	CCNC(=O)[C@@H]1CCCN1C(=O)[C@H](CC(C)C)NC(=O)[C@H](Cc1ccc2ccccc2c1)NC(=O)[C@H](Cc1ccc(O)cc1)NC(=O)[C@H](CO)NC(=O)[C@H](Cc1ccc2ccccc2c1)NC(C)=O (Ac-[2Nal]SY[2Nal]LP-NHEt)	145
2.3		117	37	13	4				CC(=O)N[C@@H](Cc1ccc2ccccc2c1)C(=O)N[C@@H](CO)C(=O)N[C@@H](Cc1ccc2ccccc2c1)C(=O)N[C@@H](CC(C)C)C(=O)N[C@@H](CCCN=C(N)N)C(=O)N1CCC[C@H]1C(=O)N[C@@H](C)C(N)=O (Ac-[2Nal]S[2Nal]LRPA-NH2)	155
2.1	127	135	104	55	23				CC(=O)NC(Cc1ccc2ccccc2c1)C(=O)N[C@@H](CO)C(=O)N[C@@H](Cc1ccc(O)cc1)C(=O)NC(Cc1ccc2ccccc2c1)C(=O)N[C@@H](CC(C)C)C(=O)N[C@@H](CCCCNC(C)C)C(=O)N1CCC[C@H]1C(=O)N[C@H](C)C(N)=O (stereo in doubt)	149
3.8	165	158	170	149					CC(C)C[C@H](NC(=O)C(Cc1ccc2ccccc2c1)NC(=O)[C@H](Cc1ccc(O)cc1)NC(=O)[C@H](CO)NC(=O)[C@H](Cc1cccnc1)NC(=O)[C@H](Cc1ccc(Cl)cc1)NC(=O)[C@@H]1CCC(=O)N1)C(=O)N[C@@H](CCCN=C(N)N)C(=O)N1CCC[C@H]1C(=O)N[C@H](C)C(N)=O (stereo in doubt)	132
3.5	146	133	26	6	4				CCNC(=O)[C@@H]1CCCN1C(=O)[C@H](CCCCNC(C)C)NC(=O)[C@H](CC(C)C)NC(=O)C(Cc1ccc2ccccc2c1)NC(=O)[C@H](Cc1ccc(O)cc1)NC(=O)[C@H](CO)NC(=O)C(Cc1ccc2ccccc2c1)NC(C)=O (stereo in doubt)	148
3.5	152	165	152	145	77				CC(=O)N[C@@H](Cc1ccc(Cl)cc1)C(=O)N[C@@H](Cc1cccnc1)C(=O)N[C@@H](CO)C(=O)N[C@@H](Cc1ccc(O)cc1)C(=O)NC(Cc1ccc2ccccc2c1)C(=O)N[C@@H](CC(C)C)C(=O)N[C@@H](CCCN=C(N)N)C(=O)N1CCC[C@H]1C(=O)N[C@H](C)C(N)=O (stereo in doubt)	151
